Measured values from PMC9677924 (International Journal of Nanomedicine, 2022).
Converted amounts (≈) assume the structure as drawn.

How the values were obtained:
[1] = system: MCF-7/HER2 cells; assay: In vitro cytotoxicity, MTT assay; assay type: cell-based; details: Homo sapiens, MCF7, 48 h, read-out: IC50 (ng/mL) Free Drug
Summary of the method: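 MCF-7/HER2 cells grown in DMEM/F12 with 10% FBS and 1% penicillin/streptomycin/amphotericin B at 37 °C, 5% CO2. Seeded at 1×10^4 cells/well for 24 h, then exposed to test compounds (free or nanocarrier forms) at 1~500 ng/mL. Methods give a 48 h exposure; the figure legend gives 72 h. Then 0.5 mg/mL MTT for 3 h, formazan dissolved in DMSO, absorbance read at 550 nm.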

[2] = In vivo pharmacokinetic studies; set-up: species or system Sprague-Dawley rats
[3] = In vivo biodistribution studies in MCF-7/HER2 tumor-bearing mice; set-up: species or system nude mice; details: 8 h after administration; liver and kidneys
[4] = Biosafety examination; assay type: in vivo, nude mice; details: after the Q3D×4 regimen
Summary of the method: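 Organs and tumors came from the MCF-7/HER2 xenograft nude-mouse study (IV dosing every 3 days ×4). Tail morphology was examined on day 24. On day 28 after administration, tissues were fixed in 4% paraformaldehyde. Heart, liver, spleen, lungs and kidneys were H&E-stained and scored for inflammatory cell infiltration.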

[5] = In vitro release of docetaxel and pictilisib; assay type: physicochemical; details: after 12 h
[6] = system: MCF-7/HER2 tumors; assay: In vivo tumor inhibition studies; set-up: species or system nude mice; details: day 24, compared with the PBS group; IV Q3D×4
Summary of the method: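 Female nude mice (7 weeks) injected s.c. in the right thigh with 1×10^6 MCF-7/HER2 cells, plus 20 μg estradiol valerate in sesame oil s.c. in the neck. At ~100 mm3, mice were randomized to 10 groups (n=4, saline control). They received IV tail-vein doses equivalent to 5 mg/kg taxane and/or 2.5 mg/kg PI3K inhibitor every 3 days ×4. Volume (L×W²/2) and body weight were recorded every 3 days. Tumors were excised and weighed on day 24.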

[7] = cited from earlier work
[8] = cited from earlier work; remark: listed apart in the source
[9] = female, Sprague-Dawley, rat, plasma, iv, 5 mg/kg
[10] = female, Sprague-Dawley, rat, plasma, iv, 2.5 mg/kg

AUC(0-inf) [2, 9] [ng·h/mL]	AUC(0-t) [2, 9] [ng·h/mL]	Vd [2, 9] [L/kg]	clearance [2, 9] [mL/min/kg]	half-life [2, 9] [h]	Relative bioavailability (%) of DTX ([2]; relative to Free DTX, IV 5 mg/kg BW DTX, rats) [%]	AUC(0-inf) [2, 10] [ng·h/mL]	AUC(0-t) [2, 10] [ng·h/mL]	Vd [2, 10] [L/kg]	half-life [2, 10] [h]	C0 (μg/mL) of PIC ([2]; pictilisib in plasma, IV 2.5 mg/kg BW PIC, rats, n=3, listed as Free PIC, 2.5 mg/kg) [µg/mL]	SMILES	IC50 [1] [ng/mL]	accumulation of DTX in major organs [3]	liver, H&E staining (inflammatory cell infiltration) [4]	precipitation in the dialysis bag [5]	tumor weights / tumor inhibition [6]	log P [7]	pKa [8]
524 ± 37	487 ± 37	73.4 ± 5.22	160	5.32 ± 0.24	100	–	–	–	–	–	CC(=O)O[C@@]12CO[C@@H]1C[C@H](O)[C@@]1(C)C(=O)[C@H](O)C3=C(C)[C@@H](OC(=O)[C@H](O)[C@@H](NC(=O)OC(C)(C)C)c4ccccc4)C[C@@](O)([C@@H](OC(=O)c4ccccc4)[C@H]21)C3(C)C [DTX, docetaxel]	12.5 ± 2.69 (≈ 0.0155 µM)	higher accumulation in the liver and kidneys	slight liver damage	–	–	–	–
–	–	–	–	–	–	536 ± 44	530 ± 46	19.7 ± 6.27	2.92 ± 0.97	0.691 ± 0.115	CS(=O)(=O)N1CCN(Cc2cc3nc(-c4cccc5[nH]ncc45)nc(N4CCOCC4)c3s2)CC1 [PIC, pictilisib]	86.8 ± 17.6 (≈ 0.169 µM)	–	–	precipitation in the free PIC group was observed	little antitumor efficacy	1.96	13.19
